In assay [1] the target is Mu-type opioid receptor (Rattus norvegicus) (UniProt P33535). The assay can be described thus: Agonist activity at rat mu opioid receptor expressed in rat C6 cell membrane assessed as stimulation of [35S]GTPgammaS binding relative to DAMGO. The class given is functional, cell membranes. The method in brief:
(§1)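 Membranes from CHOκ (human KOR, grown in DMEM-F12) or C6μ (rat MOR, DMEM) cells, 20 μg, incubated 60 min at 25 °C in 20 mM Tris-HCl pH 7.4, 5 mM MgCl2, 100 mM NaCl, 2.2 mM fresh DTT, 30 μM GDP, 0.1 nM [35S]GTPγS with compound; filtered on GF/C, scintillation counting; efficacy versus U69593 (KOR) or DAMGO (MOR); mean ± SEM of three experiments.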
For orientation: GTPγS resists hydrolysis and so accumulates on activated G proteins.

The target in assay [2] is T1, Kappa-type opioid receptor (Homo sapiens, UniProt P41145). The assay can be described thus: Agonist activity at human kappa opioid receptor expressed in CHO cell membrane assessed as stimulation of [35S]GTPgammaS binding. The class given is functional, cell membranes. The method in brief: as §1
T1 sequence (P41145 whole entry): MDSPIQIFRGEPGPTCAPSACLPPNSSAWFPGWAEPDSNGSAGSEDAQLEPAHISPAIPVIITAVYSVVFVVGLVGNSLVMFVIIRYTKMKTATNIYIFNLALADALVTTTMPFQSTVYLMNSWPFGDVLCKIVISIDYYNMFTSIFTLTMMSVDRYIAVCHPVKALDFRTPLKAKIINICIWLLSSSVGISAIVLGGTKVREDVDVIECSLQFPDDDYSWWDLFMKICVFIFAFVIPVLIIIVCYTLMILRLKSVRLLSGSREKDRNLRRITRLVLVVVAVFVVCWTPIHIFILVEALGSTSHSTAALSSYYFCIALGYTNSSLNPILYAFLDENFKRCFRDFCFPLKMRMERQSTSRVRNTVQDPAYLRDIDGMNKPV
Assay [3] addresses T1, Kappa-type opioid receptor. Briefly: Displacement of [3H]diprenorphine from human kappa opioid receptor expressed in CHO cell membrane by liquid scintillation and luminescence counter. In general terms: Loss of bound radioactivity is the signal in a displacement assay; it reports binding, not function.
In assay [4] the target is T2, Mu-type opioid receptor (Rattus norvegicus, UniProt P33535). The assay can be described thus: Displacement of [3H]diprenorphine from rat mu opioid receptor expressed in rat C6 cell membrane by liquid scintillation and luminescence counter.
T2 sequence (P33535 whole entry): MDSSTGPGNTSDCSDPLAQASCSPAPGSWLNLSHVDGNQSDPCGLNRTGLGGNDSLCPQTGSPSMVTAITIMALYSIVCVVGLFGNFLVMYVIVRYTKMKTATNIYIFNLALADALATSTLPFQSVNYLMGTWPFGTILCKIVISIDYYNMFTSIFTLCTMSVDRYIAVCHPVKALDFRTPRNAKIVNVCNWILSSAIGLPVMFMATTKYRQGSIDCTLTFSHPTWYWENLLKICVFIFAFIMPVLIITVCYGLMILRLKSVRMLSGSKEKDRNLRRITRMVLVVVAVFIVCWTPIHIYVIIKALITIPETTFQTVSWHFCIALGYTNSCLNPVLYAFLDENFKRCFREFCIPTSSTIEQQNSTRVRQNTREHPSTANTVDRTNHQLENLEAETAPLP
The target of assay [5] is T2, Mu-type opioid receptor. The assay can be described thus: Agonist activity at rat mu opioid receptor expressed in rat C6 cell membrane assessed as stimulation of [35S]GTPgammaS binding. The format is functional, cell membranes. The method in brief: as §1
The target of assay [6] is T1, Kappa-type opioid receptor. The assay can be described thus: Agonist activity at human kappa opioid receptor expressed in CHO cell membrane assessed as stimulation of [35S]GTPgammaS binding relative to U69593. The format is functional, cell membranes. The essentials: as §1
Assay [7] deals with Mu-type opioid receptor (Rattus norvegicus) (UniProt P33535). Briefly: Antagonist activity at rat mu opioid receptor expressed in rat C6 cell membrane assessed as DAMGO-stimulated of [35S]GTPgammaS binding. The format is functional, cell membranes. The method in brief:
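C6 glioma membranes with stably expressed rat MOR; antagonism of DAMGO-stimulated [35S]GTPγS binding reported as Ke; incubation 60 min, 25 °C, in Tris-HCl pH 7.4 with MgCl2, NaCl, DTT, 30 μM GDP, 0.1 nM [35S]GTPγS; filtration and scintillation read-out.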

The source made the active and inactive calls. No cut-off for these calls is given here.

Sequence of Mu-type opioid receptor (Rattus norvegicus) (P33535 whole entry): as above

Regarding `O=C(/C=C/c1ccccc1)N[C@@H]1CC[C@@]2(OCc3ccccc3)[C@H]3Cc4ccc(O)c5c4[C@@]2(CCN3CC2CC2)[C@H]1O5`, the Activity amounted to 19% in assay [1] and 97% in assay [6]. Further, the EC50 in assay [2] came out at 0.78 nM; on Mu-type opioid receptor [5], 2 nM. In addition, the Ki is 0.86 nM in assay [3] and 0.16 nM on Mu-type opioid receptor [4].
As to `C=CCO[C@@]12CC[C@@H](NC(=O)/C=C/c3ccccc3)[C@@H]3Oc4c(O)ccc5c4[C@@]31CCN(CC1CC1)[C@@H]2C5`, the Activity in assay [1] worked out at 39%; in assay [6], 120%. Also, the EC50 in assay [2] came to 0.079 nM; at Mu-type opioid receptor [5] it was 0.6 nM. Further, the inhibition constant (Ki) came out at 0.12 nM in assay [3] and 0.25 nM at Mu-type opioid receptor [4].
`O=C(/C=C/c1cccc([N+](=O)[O-])c1)N[C@@H]1CC[C@@]2(O)[C@H]3Cc4ccc(O)c5c4[C@@]2(CCN3CC2CC2)[C@H]1O5`: the Activity amounted to 20% in assay [1] and 100% in assay [6]. Moreover, the EC50 in assay [2] was found to be 0.12 nM; at Mu-type opioid receptor [5] it was 0.18 nM. Moreover, the results for the Ki (in assay [3]; on Mu-type opioid receptor [4]) were 0.36 nM and 0.11 nM, respectively.
`O=C(/C=C/c1ccccc1Cl)N[C@@H]1CC[C@@]2(O)[C@H]3Cc4ccc(O)c5c4[C@@]2(CCN3CC2CC2)[C@H]1O5`: the Activity is 17% in assay [1] and 97% in assay [6]. Moreover, the EC50 in assay [2] turned out to be 0.4 nM; on Mu-type opioid receptor [5], 12 nM. Besides, the inhibitory constant (Ki) came to 0.27 nM in assay [3] and 0.079 nM on Mu-type opioid receptor [4].
Take `O=C(/C=C/c1ccccc1)N[C@@H]1CC[C@@]2(OC(=O)c3ccccc3)[C@H]3Cc4ccc(O)c5c4[C@@]2(CCN3CC2CC2)[C@H]1O5`: in assay [1], the outcome was inactive. The Ke in assay [7] turned out to be 0.41 nM. The EC50 in assay [2] worked out at 9.8 nM. The Ki is 1.1 nM in assay [3] and 0.42 nM on Mu-type opioid receptor [4]. Also, the Activity in assay [6] turned out to be 26%.
For the molecule `O=C(/C=C/c1ccccc1)N[C@@H]1CC[C@@]2(O)[C@H]3Cc4ccc(O)c5c4[C@@]2(CCN3CC2CC2)[C@H]1O5`, the Activity amounted to 21% in assay [1] and 100% in assay [6]. In addition, the half-maximal effective concentration (EC50) was found to be 0.12 nM in assay [2] and 1.8 nM at Mu-type opioid receptor [5]. Moreover, the Ki in assay [3] amounted to 0.043 nM; on Mu-type opioid receptor [4] it was 0.17 nM.
Consider `CC(=O)O[C@@]12CC[C@@H](NC(=O)/C=C/c3ccccc3)[C@@H]3Oc4c(O)ccc5c4[C@@]31CCN(CC1CC1)[C@@H]2C5`, for which the Activity in assay [1] turned out to be 19%; in assay [6], 97%. In addition, the figures for the EC50 (in assay [2]; on Mu-type opioid receptor [5]) were 2.4 nM and 1 nM, respectively. In addition, the Ki in assay [3] is 0.59 nM; on Mu-type opioid receptor [4], 0.21 nM.
As for `COc1ccccc1/C=C/C(=O)N[C@@H]1CC[C@@]2(O)[C@H]3Cc4ccc(O)c5c4[C@@]2(CCN3CC2CC2)[C@H]1O5`, the Activity in assay [1] turned out to be 21%; in assay [6], 105%.
As for `O=C(/C=C/c1ccccc1[N+](=O)[O-])N[C@@H]1CC[C@@]2(O)[C@H]3Cc4ccc(O)c5c4[C@@]2(CCN3CC2CC2)[C@H]1O5`, the Activity in assay [1] worked out at 6.7%; in assay [6], 81%. Also, the EC50 came out at 1.9 nM in assay [2] and 0.69 nM on Mu-type opioid receptor [5]. The inhibition constant Ki is 0.3 nM in assay [3] and 0.35 nM at Mu-type opioid receptor [4].
For `O=C(/C=C/c1ccccc1)N[C@@H]1CC[C@@]2(OC(=O)Cc3ccccc3)[C@H]3Cc4ccc(O)c5c4[C@@]2(CCN3CC2CC2)[C@H]1O5`, the Activity in assay [1] came to 41%; in assay [6] it was 76%. Moreover, the values for the EC50 (in assay [2]; on Mu-type opioid receptor [5]) were 0.49 nM and 1.3 nM, respectively. The values for the inhibition constant Ki (in assay [3]; on Mu-type opioid receptor [4]) were 0.26 nM and 0.28 nM, respectively.

As usually defined, the EC50 is the concentration that produces a half-maximal response. Broadly, the Ki is the dissociation constant of the complex between target and ligand, obtained from inhibition or displacement. The low end stands for a stronger hold on the target, the high end for a looser hold on the target.

Source of the values: ChEMBL document CHEMBL1152799, “Mixed kappa/mu opioid receptor agonists: the 6 beta-naltrexamines” (J Med Chem, 2009).
